Data set [1] relates to Staphylococcus aureus. In words: Bactericidal activity against methicillin-sensitive Staphylococcus aureus NRS72 clinical isolate after 20 hrs by broth microdilution method. The format is functional. To be noted: NRS72, 20 h. A general note: Dilution methods test growth across graded concentrations, often in twofold steps.
Data set [2] relates to Staphylococcus aureus. In words: Antimicrobial activity against vancomycin-resistant Staphylococcus aureus 10 clinical isolate after 20 hrs by broth microdilution method. It is filed as functional. To be noted: isolate 10, 20 h. In short, it runs like this:
(§1)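 CLSI broth microdilution in cation-adjusted Mueller Hinton broth. Compounds were serially diluted in triplicate and plates held at 37 °C for 20 h. MIC was taken by eye as the lowest concentration with no visible growth, and the average of the triplicate determinations is reported.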

Data set [3] relates to Enterococcus faecium. In words: Bactericidal activity against vancomycin-resistant Enterococcus faecium ATCC 700221 after 20 hrs by broth microdilution method. The format is functional. The conditions noted are these: ATCC 700221, 20 h.
For data set [4], the system named is Staphylococcus aureus. In words: Bactericidal activity against methicillin-resistant Staphylococcus aureus NRS119 clinical isolate after 20 hrs by broth microdilution method. The conditions noted are these: NRS119, 20 h. It is filed as functional.
The test system of data set [5] is Staphylococcus aureus. In words: Bactericidal activity against methicillin-resistant Staphylococcus aureus USA200 NRS383 clinical isolate after 20 hrs by broth microdilution method. To be noted: USA200 NRS383, 20 h. The format is functional.
Data set [6] has as its system Enterococcus faecium. In words: Antimicrobial activity against vancomycin-resistant Enterococcus faecium ATCC 700221 after 20 hrs by broth microdilution method. It is filed as functional. The conditions noted are these: ATCC 700221, 20 h. A digest of the protocol:
as §1

Data set [7] has as its system Staphylococcus aureus. In words: Bactericidal activity against vancomycin-resistant Staphylococcus aureus 10 clinical isolate after 20 hrs by broth microdilution method. It is filed as functional. The conditions noted are these: isolate 10, 20 h.
Data set [8] deals with Staphylococcus aureus. In words: Bactericidal activity against methicillin-resistant Staphylococcus aureus USA300 NRS384 clinical isolate after 20 hrs by broth microdilution method. It is filed as functional. The conditions noted are these: USA300 NRS384, 20 h.
The test system of data set [9] is Staphylococcus aureus. In words: Bactericidal activity against methicillin-resistant Staphylococcus aureus USA300 assessed as time required to reduce bacterial inoculum to zero colony forming units at 3 times MIC by time kill assay. The format is functional. A digest of the protocol: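 Samples taken at 2, 4, 6, 8, 10, 12 and 24 h were serially diluted in PBS and plated on trypticase soy agar. Viable CFU/mL were counted after at least 16 h at 37 °C.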

In data set [10] the test system is Staphylococcus aureus. In words: Bactericidal activity against methicillin-resistant Staphylococcus aureus USA400 NRS123 clinical isolate after 20 hrs by broth microdilution method. The format is functional. The conditions noted are these: USA400 NRS123, 20 h.
Data set [11] deals with Staphylococcus aureus. In words: Bactericidal activity against methicillin-resistant Staphylococcus aureus USA100 NRS382 clinical isolate after 20 hrs by broth microdilution method. To be noted: USA100 NRS382, 20 h. The format is functional.
Data set [12] relates to Staphylococcus aureus. In words: Antimicrobial activity against methicillin-resistant Staphylococcus aureus RCMB 2658 clinical isolate after 20 hrs by broth microdilution method. The format is functional. The conditions noted are these: RCMB 2658, 20 h. In short, it runs like this:
as §1

The subject of a further data set is HaCaT. In words: Cytotoxicity against human HaCaT cells assessed as cell viability up to 16 ug/ml after 2 hrs by MTS assay. The format is cell-based. In short, it runs like this:
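HaCaT keratinocytes were grown in DMEM with 10% FBS at 37 °C, 5% CO₂. They were exposed in triplicate to 8–256 μg/mL for 2 h, then MTS was added. Background-corrected absorbance was expressed as % viability relative to a DMSO vehicle control.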

A short description of data set [13]: Aqueous solubility of the compound in PBS after 2 hrs by turbidity assay. The format is physicochemical. A digest of the protocol: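 Serial dilutions were made […] and diluted 100-fold into PBS. After 2 h, turbidity was read at 540 nm with pre-addition background subtracted. Turbidity was taken as absorbance > blank mean + 3 SD. Solubility limit is the highest concentration with no turbidity.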

Data set [14] can be described thus: Apparent permeability across apical to basolateral side in human Caco2 cells at pH 6.5 after 2 hrs by LC/MS/MS analysis. It is filed as ADME, cell-based. The conditions noted are these: Caco-2, pH 6.5. A digest of the protocol: (§2)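 Caco-2 cells were grown and differentiated for 3 weeks, fed every 2 days. Compound was added to the apical or basolateral side and measured on the opposite side after 2 h by LC/MS/MS. Apical buffer was pH 6.5 transport buffer (glucose, 10 mM HEPES, HBSS) with 100 μM Lucifer yellow; basolateral buffer was pH 7.4. Lucifer yellow fluorescence checked monolayer integrity. Papp = (dQ/dt)/C₀A; efflux ratio = Papp(B→A)/Papp(A→B).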

The nature of data set [15]: Efflux ratio of apparent permeability from basolateral to apical side over apical to basolateral side in human Caco2 cells after 2 hrs by LC/MS/MS analysis. It is filed as ADME, cell-based. The conditions noted are these: Caco-2. In short, it runs like this:
as §2
(In general: Caco-2 monolayers are a common model of the intestinal barrier.)

Data set [16] is described as follows: Apparent permeability across basolateral to apical side in human Caco2 cells at pH 7.4 after 2 hrs by LC/MS/MS analysis. The conditions noted are these: Caco-2, pH 7.4.

Data on 15 compounds can be found in ChEMBL document CHEMBL3826892, “Second-Generation Phenylthiazole Antibiotics with Enhanced Pharmacokinetic Properties” (J Med Chem, 2016).

≈ marks a conversion by molar mass, not a printed value.

Turning to `CN[C@@H](CC(C)C)C(=O)N[C@H]1C(=O)N[C@@H](CC(N)=O)C(=O)N[C@H]2C(=O)N[C@H]3C(=O)N[C@H](C(=O)N[C@@H](C(=O)O)c4cc(O)cc(O)c4-c4cc3ccc4O)[C@H](O)c3ccc(c(Cl)c3)Oc3cc2cc(c3O[C@H]2O[C@@H](CO)[C@H](O)[C@@H](O)[C@@H]2O[C@@H]2C[C@@](C)(N)[C@@H](O)[C@@H](C)O2)Oc2ccc(cc2Cl)[C@H]1O`, the MBC (commonly the lowest tested concentration that kills the bacteria rather than only halting them) with Staphylococcus aureus [1] is 2 µg/mL (≈ 1.38 µM); against Enterococcus faecium [3], greater than 64 µg/mL; against Staphylococcus aureus [4] it was 1 µg/mL (≈ 0.69 µM); with Staphylococcus aureus [5], 1 µg/mL (≈ 0.69 µM); against Staphylococcus aureus [7], greater than 64 µg/mL; against Staphylococcus aureus [8], 1 µg/mL (≈ 0.69 µM). Further, the MBC in the data set with Staphylococcus aureus [10] and in the data set with Staphylococcus aureus [11] was 1 µg/mL (≈ 0.69 µM) throughout. Moreover, the MIC with Staphylococcus aureus [2] and against Enterococcus faecium [6] was greater than 64 µg/mL in each case. For the same compound, the Time in the data set on Staphylococcus aureus [9] is 24 h.
Regarding `CCCCc1ccc(-c2nc(C)c(C(=O)/C=C/N(C)C)s2)cc1`, in the data set on Staphylococcus aureus [12], the MIC (as a rule, the lowest concentration found to suppress growth) is greater than 25 µg/mL.
`CCCCc1ccc(-c2nc(C)c(/C(C)=N/NC(=N)N)s2)cc1` displayed an MIC against Staphylococcus aureus [12] of 4.8 µg/mL (≈ 14.6 µM). For the same compound, in the data set on HaCaT, the Activity result was “Non-toxic”. Further, the Time with Staphylococcus aureus [9] turned out to be 6 h.
In the case of `CCCCc1ccc(-c2nc(C)c(-c3ccnc(-c4cccnc4)n3)s2)cc1`, in the data set on Staphylococcus aureus [12], the MIC turned out to be 17.2 µg/mL (≈ 44.5 µM).
The compound `CCCCc1ccc(-c2nc(C)c(-c3ccnc(NC(=N)N(C)C)n3)s2)cc1` had an MIC in the data set with Staphylococcus aureus [12] of 0.78 µg/mL (≈ 1.98 µM). For the same compound, the solubility (kinetic) (in general, solubility judged after dilution from a stock solution rather than from solid) at 2 h in [13] stood at 53 µM (≈ 20.9 µg/mL).
In the data set on Staphylococcus aureus [12], `CCCCc1ccc(-c2nc(C)c(-c3ccnc(NC(=N)N)n3)s2)cc1` came in with an MIC of 1.56 µg/mL (≈ 4.26 µM).
Still for that read-out and setting: for `Cc1nc(-c2ccc(C=C3CCCC3)cc2)sc1-c1ccnc(N)n1` the value was 1.17 µg/mL (≈ 3.36 µM); for `Cc1nc(-c2ccc(/C=C/C3CCCCC3)cc2)sc1-c1ccnc(N)n1`, 3.12 µg/mL (≈ 8.29 µM); for `CCCCc1ccc(-c2nc(C)c(-c3ccnc(N4CCCC4)n3)s2)cc1`, greater than 25 µg/mL.
Regarding `Cc1nc(-c2ccc(C3=CCCC3)cc2)sc1-c1ccnc(N)n1`, the lowest concentration to inhibit growth against Staphylococcus aureus [12] (MIC) was 3.12 µg/mL (≈ 9.33 µM). In data set [13], the solubility (kinetic) at 2 h amounted to 35 µM (≈ 11.7 µg/mL).
In the data set on Staphylococcus aureus [12], `CCCCc1ccc(-c2nc(C)c(-c3ccnc(N=C(N(C)C)N(C)C)n3)s2)cc1` registered an MIC greater than 25 µg/mL.
Still for that read-out and setting: the same measure for `Cc1nc(-c2ccc(/C3=C/CCCCCC3)cc2)sc1-c1ccnc(N)n1`: 5.6 µg/mL (≈ 14.9 µM).
On to `CCCCc1ccc(-c2nc(C)c(-c3ccnc(N)n3)s2)cc1`, for which the Papp A→B (usually the apparent permeability from the apical to the basolateral side of a cell layer) at 2 h in data set [14] amounted to 14.9 ×10⁻⁶ cm/s. This compound also showed an MIC in the data set with Staphylococcus aureus [12] of 3.12 µg/mL (≈ 9.62 µM). Further, the efflux ratio – broadly, the permeability from basolateral to apical divided by that in the opposite direction, in the common usage – at 2 h in data set [15] was 1.1. The Papp B→A (as a rule, how fast a substance crosses the layer from the basolateral side) at 2 h in [16] was found to be 17 ×10⁻⁶ cm/s. The compound further displayed a kinetic solubility at 2 h in data set [13] of 42 µM (≈ 13.6 µg/mL).
`CCCCc1ccc(-c2nc(C)c(-c3ccnc(NC)n3)s2)cc1` yielded a minimal inhibitory concentration (MIC) in the data set with Staphylococcus aureus [12] greater than 25 µg/mL.
As to `Cc1nc(-c2ccc(-c3ccsc3)cc2)sc1-c1ccnc(N)n1`, the minimal inhibitory concentration (MIC) in the data set on Staphylococcus aureus [12] worked out at 6.25 µg/mL (≈ 17.8 µM). For the same compound, the kinetic solubility at 2 h in data set [13] is 8.5 µM (≈ 2.98 µg/mL).
